Legend:
[1] = Therapeutic Index (IC50/EC50)
Method in brief: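 Ratio of cytotoxic IC50 in uninfected CEM-SS cells to antiviral EC50 in HIV-1 RF-infected CEM-SS cells, both from 6-day XTT viability readings. Not determined when no EC50 was available.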

CEM-SS [2] = test: Antiviral activity against HIV-1 determined by concentration which resulted in cytotoxicity of 50% of CEM-SS cell population relative to drug-free controls; format: functional, cell-based; conditions: Homo sapiens
Method in brief: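 Cytotoxicity in uninfected CEM-SS cells (RPMI 1640, 10% heat-inactivated FCS, 25 mM HEPES, antibiotics; 37 °C, 5% CO2). Compounds dissolved in DMSO, diluted in medium, top concentration 100 µM, duplicate wells per concentration. 10^4 cells/well, 6-day incubation, viability by XTT dye. IC50 = concentration reducing cell growth by 50% of uninfected controls.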

CEM-SS [3] = test: Concentration required to protect CEM-SS cells from HIV-1 mediated cytopathicity by 50% relative to drug-free controls was determined; format: functional, cell-based, Homo sapiens
Method in brief: (§1)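 CEM-SS cells were infected with HIV-1 RF at MOI about 0.12 TCID50/cell for 4 h at 37 °C, then the virus supernatant was removed. Cells at 10^4/well were exposed to compound diluted from DMSO (maximum 100 µM) in triplicate wells. After 6 days at 37 °C, 5% CO2, viability was read with XTT. EC50 = concentration giving 50% protection from viral cytopathicity relative to infected controls.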

[4] = target: Human immunodeficiency virus type 1 reverse transcriptase (Human immunodeficiency virus 1, UniProt Q72547); test: Inhibition of HIV-1 reverse transcriptase using a poly(rC):oligo(dG)12-18 template primer
Method in brief: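 HIV-1 reverse transcriptase inhibition was measured with a poly(rC):oligo(dG)12-18 template:primer system.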

CEM-SS [5] = test: Concentration required to protect CEM-SS cells from HIV-1 mediated uM; format: functional, cell-based, Homo sapiens; method in brief: as §1

Row | SMILES | TI [1] [Ratio] | IC50 (CEM-SS [2]) [µM] | EC50 (CEM-SS [3]; Homo sapiens, CEM-SS) [µM] | EC50 [4] [µM] | EC50 (CEM-SS [5]) | EC50 (CEM-SS [3]; cem-ss) [µM]
1 | CCCc1cc(=O)oc2c3c(c4c(c12)OC(C)(C)C=C4)OC(C)(C)[C@H](C)[C@H]3O (racemic) | 3.7 | 21 | 5.7 | 5 |  | 
2 | CCCc1cc(=O)oc2c3c(c4c(c12)OC(C)(C)C=C4)OC[C@H](C)C31OCOCO1 (racemic) |  | 6.3 |  |  | Not Active | 
3 | CCCc1cc(=O)oc2c3c(c4c(c12)OC(C)(C)C=C4)O[C@H](CC)[C@@H](C)[C@H]3O (racemic) | 8.2 | 14 | 1.7 | 2 |  | 
4 | CCCc1cc(=O)oc2c3c(c4c(c12)OC(C)(C)C=C4)O[C@H](CC)[C@@H](C)[C@@H]3O (racemic) | 9 | 18 | 2 | 3.2 |  | 
5 | CCCc1cc(=O)oc2c(C(=O)[C@H](C)[C@H](C)O)c(O)c3c(c12)OC(C)(C)C=C3 (racemic) | 3.9 | 24 | 6.2 |  |  | 
6 | CCCc1cc(=O)oc2c3c(c4c(c12)OC(C)(C)C=C4)OC[C@H](C)[C@H]3O (racemic) |  | 22 |  |  | Not Active | 
7 | CCCc1cc(=O)oc2c3c(c4c(c12)OC(C)(C)C=C4)O[C@H](C(C)C)[C@H](C)[C@@H]3O (racemic) |  | 6.9 |  |  | Not Active | 
8 | CCCc1cc(=O)oc2c(C(=O)C(C)(C)C(C)O)c(O)c3c(c12)OC(C)(C)C=C3 (racemic) |  | 37 |  |  | Not Active | 
9 | CCCc1cc(=O)oc2c3c(c4c(c12)OC(C)(C)C=C4)O[C@H](C)[C@H](C)C3=O (racemic) | 4.3 | 12 | 2.8 | > 100 |  | 
10 | CCCc1cc(=O)oc2c3c(c4c(c12)OC(C)(C)C=C4)O[C@H](C)C(C)(C)C3=O |  | 19 | > 100 |  |  | 
11 | CCCc1cc(=O)oc2c1c1c(c3oc(C)c(C)c(=O)c32)C=CC(C)(C)O1 |  | > 100 |  |  | Not Active | 
12 | CCCc1cc(=O)oc2c3c(c4c(c12)OC(C)(C)C=C4)O[C@H](C)[C@H](C)[C@H]3O (racemic) |  | 20 | > 100 |  |  | 
13 | CCCc1cc(=O)oc2c3c(c4c(c12)OC(C)(C)C=C4)O[C@H](C)C(C)(C)[C@H]3O (racemic) | 6.2 | 15 | 2.4 | 32 |  | 
14 | CCCc1cc(=O)oc2c3c(c4c(c12)OC(C)(C)C=C4)O[C@H](C)[C@@H](C)[C@@H]3O [CALANOLIDE A] | 85 | 23 | 0.27 | 0.32 |  | 
15 | CCCc1cc(=O)oc2c3c(c4c(c12)OC(C)(C)C=C4)O[C@H](C(C)C)[C@@H](C)[C@@H]3O (racemic) |  | 6.5 |  |  | Not Active | 
16 | CCCc1cc(=O)oc2c3c(c4c(c12)OC(C)(C)C=C4)O[C@H](C(C)C)[C@@H](C)C3=O (racemic) |  | 21 |  |  | Not Active | 
17 | CCCc1cc(=O)oc2c(C(=O)[C@@H](C)[C@H](C)O)c(O)c3c(c12)OC(C)(C)C=C3 (racemic) | 9.6 | 22 | 2.3 |  |  | 

Row | SMILES | TI [1] [Ratio] | IC50 (CEM-SS [2]) [µM] | EC50 (CEM-SS [3]; Homo sapiens, CEM-SS) [µM] | EC50 [4] [µM] | EC50 (CEM-SS [5]) | EC50 (CEM-SS [3]; cem-ss) [µM]
18 | CCCc1cc(=O)oc2c(C(=O)C(C)C(C)(C)O)c(O)c3c(c12)OC(C)(C)C=C3 (racemic) |  |  |  |  | Not Active | 
19 | CCCc1cc(=O)oc2c3c(c4c(c12)OC(C)(C)C=C4)O[C@H](C)C(C)(C)[C@@H]3O |  | 20 |  |  | Not Active | 
20 | CCCc1cc(=O)oc2c(C(=O)CC)c(OCC)c3c(c12)OC(C)(C)C=C3 |  | 6.6 |  |  | Not Active | 
21 | CCCc1cc(=O)oc2c3c(c4c(c12)OC(C)(C)C=C4)O[C@H](CC)[C@H](C)[C@@H]3O (racemic) |  | 12 |  |  | Not Active | 
22 | CCCc1cc(=O)oc2c3c(c4c(c12)OC(C)(C)C=C4)O[C@H](CC)[C@@H](C)C3=O (racemic) |  | 18 | > 100 |  |  | 
23 | CCCc1cc(=O)oc2c3c(c4c(c12)OC(C)(C)C=C4)OC[C@H](C)C3=O (racemic) |  |  |  |  | Not Active | 
24 | CCCc1cc(=O)oc2c3c(c4c(c12)OC(C)(C)C=C4)OC[C@H](C)[C@@H]3O (racemic) | 3.1 | 22 | 7.2 | 50 |  | 
25 | CCCc1cc(=O)oc2c3c(c4c(c12)OC(C)(C)C=C4)OC(C)(C)CC3O (racemic) |  | 11 |  |  | Not Active | 
26 | CCCc1cc(=O)oc2c3c(c4c(c12)OC(C)(C)C=C4)O[C@H](C)[C@@H](C)[C@@H]3O (racemic) [CALANOLIDE A] | 47 |  |  | 0.97 |  | 0.49
27 | CCCc1cc(=O)oc2c3c(c4c(c12)OC(C)(C)C=C4)OC(C)(C)[C@H](C)C3=O (racemic) |  | 2.4 |  |  | Not Active | 
28 | CCCc1cc(=O)oc2c3c(c4c(c12)OC(C)(C)C=C4)O[C@H](C)[C@@H](C)C3=O (racemic) | 16 | 19 | 1.2 | 40 |  | 
29 | CCCc1cc(=O)oc2c3c(c4c(c12)OC(C)(C)C=C4)O[C@H](C(C)C)[C@@H](C)[C@H]3O (racemic) |  | 6.5 |  |  | Not Active | 
30 | CCCc1cc(=O)oc2c3c(c4c(c12)OC(C)(C)C=C4)OC(C)(C)[C@H](C)[C@@H]3O (racemic) |  | 21 | > 100 |  |  | 
31 | CCCc1cc(=O)oc2c(C(O)CC)c(OCC)c3c(c12)OC(C)(C)C=C3 (racemic) |  | 16 |  |  | Not Active | 
32 | CCCc1cc(=O)oc2c3c(c4c(c12)OC(C)(C)C=C4)O[C@H](CC)[C@H](C)[C@H]3O (racemic) |  | 21 |  |  | Not Active | 
33 | CCCc1cc(=O)oc2c3c(c4c(c12)OC(C)(C)C=C4)O[C@H](C)[C@H](C)[C@@H]3O (racemic) [CALANOLIDE C] |  | 18 |  |  | Not Active | 

Source: ChEMBL document CHEMBL1130339, “Structural analogues of the calanolide anti-HIV agents. Modification of the trans-10,11-dimethyldihydropyran-12-ol ring (ring C)” (J Med Chem, 1997)
